Test results published in ChEMBL document CHEMBL1124441, “Synthesis of congeners and prodrugs. 3. Water-soluble prodrugs of taxol with potent antitumor activity” (1989).

What was measured:
Type in all cases: functional, Mus musculus
Conditions in all cases: route intraperitoneal
B16 [1] = assay: Difference in body weight in grams between test and control animals at a dose of 6.25 mg/kg intraperitoneally
Method in brief: (§1)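 B16 melanoma system: 10⁶ tumor cells inoculated ip on day 0. Drug given ip once daily for 9 days (Q01Dx09) starting day 1, dose as mg/kg body weight per injection. Read-out is the body-weight difference in grams, treated minus control animals. Early deaths, taken as toxicity, are scored on day 4.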

B16 [2] = assay: Difference in body weight in grams between test and control animals at a dose of 50 mg/kg intraperitoneally; method in brief: as §1
B16 [3] = assay: Antitumor activity in B16 Melanoma system animals is indicated by survivors on day 4 at a dose of 12.5 mg/kg intraperitoneally
Method in brief: (§2)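 B16 melanoma, 10^6 cells inoculated ip on day 0. Ip treatment started day 1, schedule Q01Dx09 (one dose daily for 9 days). The score is live animals on day 4 over total animals; early deaths are taken as drug toxicity.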

B16 [4] = assay: Percent of median lifetime of test animals divided by the median lifetime of control animals at a dose of 6.25 mg/kg intraperitoneally
Method in brief: (§3)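 B16 melanoma inoculated ip (10⁶ cells) on day 0. Daily ip treatment for 9 days (Q01Dx09) begins day 1, dosed per injection in mg/kg. %T/C is the median lifespan of treated animals divided by that of tumored untreated controls, ×100. Cures are animals alive on the last test day. Toxic deaths are assessed on day 4.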

B16 [5] = assay: Antitumor activity in B16 Melanoma system animals is indicated by survivors on day 4 at a dose of 50 mg/kg intraperitoneally; method in brief: as §2
B16 [6] = assay: Antitumor activity in B16 Melanoma system animals is indicated by survivors on day 4 at a dose of 25 mg/kg intraperitoneally; method in brief: as §2
B16 [7] = assay: Difference in body weight in grams between test and control animals at a dose of 25 mg/kg intraperitoneally; method in brief: as §1
B16 [8] = assay: Percent of median lifetime of test animals divided by the median lifetime of control animals at a dose of 50 mg/kg intraperitoneally; method in brief: as §3
B16 [9] = assay: Percent of median lifetime of test animals divided by the median lifetime of control animals at a dose of 25 mg/kg intraperitoneally; method in brief: as §3
B16 [10] = assay: Difference in body weight in grams between test and control animals at a dose of 12.5 mg/kg intraperitoneally; method in brief: as §1
B16 [11] = assay: Antitumor activity in B16 Melanoma system animals is indicated by survivors on day 4 at a dose of 6.25 mg/kg intraperitoneally; method in brief: as §2
B16 [12] = assay: Percent of median lifetime of test animals divided by the median lifetime of control animals at a dose of 12.5 mg/kg intraperitoneally; method in brief: as §3
B16 [13] = assay: Percent of median lifetime of test animals divided by the median lifetime of control animals at a dose of 12.25 mg/kg intraperitoneally
Method in brief: (§4)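 B16 melanoma, 10^6 cells ip on day 0, ip treatment from day 1, Q01Dx09 (single dose daily for 9 days). %T/C is median lifetime of treated over untreated tumored controls, times 100. Early deaths are assessed on day 4 for toxicity. Cures are animals alive on the last test day.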

B16 [14] = assay: Percent of median lifetime of test animals divided by the median lifetime of control animals at a dose of 24.5 mg/kg intraperitoneally; method in brief: as §4
B16 [15] = assay: Antitumor activity in B16 Melanoma system animals is indicated by survivors on day 4 at a dose of 6.13 mg/kg intraperitoneally; method in brief: as §2
B16 [16] = assay: Percent of median lifetime of test animals divided by the median lifetime of control animals at a dose of 6.13 mg/kg intraperitoneally; method in brief: as §4
B16 [17] = assay: Antitumor activity in B16 Melanoma system animals is indicated by survivors on day 4 at a dose of 12.25 mg/kg intraperitoneally; method in brief: as §2
B16 [18] = assay: Difference in body weight in grams between test and control animals at a dose of 12.25 mg/kg intraperitoneally
Method in brief: (§5)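 B16 melanoma, 10^6 cells ip on day 0, then ip dosing from day 1, once daily for 9 days (Q01Dx09). The value is the body-weight difference in grams, treated minus tumored control animals.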

B16 [19] = assay: Difference in body weight in grams between test and control animals at a dose of 6.13 mg/kg intraperitoneally; method in brief: as §5
B16 [20] = assay: Percent of median lifetime of test animals divided by the median lifetime of control animals at a dose of 49 mg/kg intraperitoneally; method in brief: as §4
B16 [21] = assay: Difference in body weight in grams between test and control animals at a dose of 49 mg/kg intraperitoneally; method in brief: as §5
B16 [22] = assay: Difference in body weight in grams between test and control animals at a dose of 24.5 mg/kg intraperitoneally; method in brief: as §5
B16 [23] = assay: Antitumor activity in B16 Melanoma system animals is indicated by survivors on day 4 at a dose of 49 mg/kg intraperitoneally; method in brief: as §2
B16 [24] = assay: Antitumor activity in B16 Melanoma system animals is indicated by survivors on day 4 at a dose of 24.5 mg/kg intraperitoneally; method in brief: as §2

CC(=O)OC1C(=O)[C@@]2(C)[C@H]([C@H](OC(=O)c3ccccc3)[C@]3(O)CC(OC(=O)C(OC(=O)CCC(=O)O)C(NC(=O)c4ccccc4)c4ccccc4)C(C)=C1C3(C)C)[C@]1(OC(C)=O)CO[C@@H]1C[C@@H]2O.CNC[C@H](O)[C@@H](O)[C@H](O)[C@H](O)CO (some centres undefined)
Weight difference (B16 [1]): -0.2 g | Weight difference (B16 [2]): -0.6 g | Activity (B16 [3]): 10 | T/C (B16 [4]): 125% | Activity (B16 [5]): 10 | Activity (B16 [6]): 10 | Weight difference (B16 [7]): 0.3 g | T/C (B16 [8]): 241% | T/C (B16 [9]): 176% | Weight difference (B16 [10]): 0.3 g | Activity (B16 [11]): 10 | T/C (B16 [12]): 134%

CC(=O)OC1C(=O)[C@@]2(C)[C@H]([C@H](OC(=O)c3ccccc3)[C@]3(O)CC(OC(=O)C(OC(=O)CCCC(=O)[O-])C(NC(=O)c4ccccc4)c4ccccc4)C(C)=C1C3(C)C)[C@]1(OC(C)=O)CO[C@@H]1C[C@@H]2O.[Na+] (some centres undefined)
T/C (B16 [13]): 192% | T/C (B16 [14]): 225% | Activity (B16 [15]): 8 | T/C (B16 [16]): 159% | Activity (B16 [17]): 8 | Weight difference (B16 [18]): 0.6 g | Weight difference (B16 [19]): 0.4 g | T/C (B16 [20]): 339% | Weight difference (B16 [21]): 0.8 g | Weight difference (B16 [22]): 1.5 g | Activity (B16 [23]): 7 | Activity (B16 [24]): 7
